# Screening data (PubChem BioAssay)
# CHOP inhibitor: inhibitors of CHOP induction in ER stress response; inhibition, % at 10 µM; 220,000 tested, 3.8% active; CHO-K1 CHOP-promoter luciferase, tunicamycin-induced, 15-18 h;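 active = compounds that reduced the stress-induced luciferase reporter signal by more than about 70% of percent inhibition, limit read from the data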;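 also: 0% = tunicamycin plus vehicle and 100% = wells without tunicamycin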
# Rad51 HR inh: Rad51 (human) homologous recombination inhibition; hRad51 DNA strand exchange, fluorescence dequenching; inhibition, % at 10 µM; Q06609; 200,000 tested, 0.085% active; AID 1385;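 active = inhibition above 40% at the single screening dose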;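 also: 0% = DMSO control wells and 100% = blanks with heterologous ssDNA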
# Target sequence (Q06609 whole entry, looked up): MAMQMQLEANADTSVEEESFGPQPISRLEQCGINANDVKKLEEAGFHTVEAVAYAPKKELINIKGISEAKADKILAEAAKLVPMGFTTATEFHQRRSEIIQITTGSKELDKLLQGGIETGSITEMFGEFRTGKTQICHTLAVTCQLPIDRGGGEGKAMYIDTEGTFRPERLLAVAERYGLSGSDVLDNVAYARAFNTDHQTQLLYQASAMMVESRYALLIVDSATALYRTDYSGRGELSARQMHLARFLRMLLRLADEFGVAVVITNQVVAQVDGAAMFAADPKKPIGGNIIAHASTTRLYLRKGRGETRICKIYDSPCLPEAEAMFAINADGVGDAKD
#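 System: human Rad51 nucleoprotein filaments preassembled on unlabelled ssDNA. Reagent: labelled 47-mer dsDNA for strand exchange. Schedule: 30-min compound preincubation and 15-min exchange, both room temperature. Measured by: FRET fluorescence dequenching, excitation 485 nm, emission 520 nm. Read-out: Fluorescence-based percent inhibition, control- and blank-normalised. Benchmarks: plate controls and plate blanks.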
# PKD1 inh: inhibitors of human PKD1 kinase; Q15139; PKD1 kinase fluorescence polarization assay; inhibition, % (no concentration beside the values); 200,000 tested, 0.056% active; AID 797
# Wee1 degr inh: blocks degradation of human Wee1 kinase; P30291; HeLa Luc-Wee1K328M stability, luciferase luminescence; 100% = proteasome inhibitor MG132 effect; reporter increase, % at 5 µM; 220,000 tested, 1.2% active;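 active = activation above the mean of all tested compounds plus 3 SD, set per screening run, cut at about 8.8% in these data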;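 also: cells exposed to compound for 20 h before luminescence read; 0% = DMSO alone and 100% = MG132 at 30 µM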
# L major viab: reduces viability of Leishmania major promastigotes. resazurin fluorescence viability. 200,000 tested, 9% active. inhibition, % at 10 µM;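 also: promastigotes grown with compound for 44 hours at 28 °C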
# Arbovirus anti: blocks arbovirus infection | arbovirus infection cell-based antiviral screen | inhibition, % at 10 µM | 200,000 tested, 0.37% active | AID 1251; in the data active = inhibition above about 30%
# Numbers without * were called inactive; . = no result shown. Rows were chosen to be rich in hits. Some 12% of all compounds tested hit in one or more screens of this group. Rule as the data show it, unless noted: active = inhibition above about 50%; inactive = the rest.
SMILES,CHOP inhibitor,Rad51 HR inh,PKD1 inh,Wee1 degr inh,L major viab,Arbovirus anti
CC(C)(C)NCCOc1ccc(Br)cc1,5,-5,0,6,95*,0
O=c1oc(-c2cccs2)nc2sc3c(c12)CCCCC3,.,5,-10,-2,-1,25
CC(Oc1ccc(Cl)cc1Cl)C(=O)NCCC1=CCCCC1 (configuration not stated),90*,.,-4,2,-3,-10
c1csc(-c2csc3ncnc(NCCCN4CCOCC4)c23)c1,27,5,2,-2,24,18
CC1=C(C#N)C(c2ccc(O)cc2)C2=C(CCCC2=O)N1 (configuration not stated),59,.,-7,0,-4,-7
O=C(c1ccc2c(c1)OCO2)C1CCCN(Cc2cc(F)ccc2-n2cccn2)C1 (configuration not stated),-3,-3,-1,-1,40,-9
Cc1ccc(-c2nc3ccccc3o2)cc1NC(=O)Cc1cccs1,80*,-12,-2,1,-1,-22
CCn1c(SCc2nc(-c3cccs3)no2)nnc1-c1c[nH]c2ccccc12,35,3,-6,0,72*,-11
Brc1ccc(-c2cn3nc4c(nc3n2)CCCC4)cc1,96*,-3,-3,5,42,4
O=C(CCCN1C(=O)/C(=C/c2ccccc2)SC1=S)Nc1cccc(O)c1,67,-7,-2,1,65*,-29
C=CCNC(=O)/C(C#N)=C/c1cc(Br)ccc1OC,-14,20,-6,11*,16,-2
CCOC(=O)N1CCN(CC(O)COCc2cc(OC)c(OC)c(OC)c2)CC1 (configuration not stated),-17,2,-3,-2,7,17
Cn1nc([N+](=O)[O-])nc1Oc1ccc(C(C)(C)C)cc1,15,-3,7,0,22,3
Cc1c(Br)c([N+](=O)[O-])nn1CC(=O)NCCc1c[nH]c2ccccc12,22,.,-9,-2,69*,-1
Cc1ccc(CNc2ccc3c(c2)OCO3)c(C)c1,-32,1,9,-1,99*,-14
Cc1c(C(=O)N2CCc3ccccc3C2)oc2ccc(S(=O)(=O)N3CCCCCC3)cc12,36,4,1,-1,66*,-8
COc1nc2ccccc2nc1CCC(=O)O,-6,0,5,1,-3,8
CCC(C)(C)NC(=O)c1ccc(Sc2nncn2C)c([N+](=O)[O-])c1,16,-2,1,1,50*,-4
Cc1cccc(Oc2coc3cc(OC(=O)c4cccs4)ccc3c2=O)c1,32,8,10,11*,-10,-4
Cc1ccc(NC(=O)CN2c3cccc4cccc(c34)S2(=O)=O)cc1S(=O)(=O)N1CCOCC1,51,10,-9,0,96*,1
CC(=O)Nc1ccc(NC(=O)c2ccccc2S(=O)(=O)c2ccc([N+](=O)[O-])cc2)cc1,8,-3,0,1,-4,-6
O=C1c2sc3nc4c(c(=O)n3c2C(=O)N1c1ccccc1)CCC4,-77,4,-6,0,5,8
CCN(CC)S(=O)(=O)c1ccc(OC)c(NC(=S)Nc2ccc(C)c(C)c2)c1,12,.,-1,4,62*,0
NC(=O)COC(=O)c1ccccc1Oc1ccccc1,6,9,1,-1,-10,11
O=S(=O)(N/N=C/c1ccccc1F)c1ccccc1,-7,9,-2,-1,-7,-1
COC(=O)C1=C(C(=O)OC)[C@@H]2Nc3ccccc3[C@@]23C[C@@H](C(=O)OC)N(C(=O)c2cccs2)C3=N1,.,-17,.,.,.,.
COCCn1c(=NC(=O)CN2C(=O)CCC2=O)sc2cc(S(N)(=O)=O)ccc21,9,16,-4,1,-5,1
Cc1[nH]c(=O)[nH]c(=O)c1S(=O)(=O)N1CCCC(C(=O)N2CCN(c3cccc(C(F)(F)F)c3)CC2)C1 (configuration not stated),8,6,-4,1,-5,12
O=S(Cc1ccccc1)CC(O)(c1ccc(Cl)cc1)c1ccc(Cl)cc1 (configuration not stated),85*,-11,-2,-1,15,-33
